According to ChEMBL document CHEMBL1147901, “Anticancer, neuroprotective activities and computational studies of 2-amino-1,3,4-thiadiazole based compound” (Bioorg Med Chem, 2007):
The source made the active and inactive calls.

Columns and labels:
TE-671 = test: Antiproliferative activity against human TE671 cells at 10 uM after 96 hrs by MTT assay; assay type: functional, cell-based; details: TE-671, 96 h
Summary of the method: (§1)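 MTT viability. Seeded per well at 0.5 × 10^4 (C6), 1 × 10^4 (TE671, A549) or 3 × 10^4 (HT-29, SK-N-AS). Next day exposed to serial dilutions (5–100 µM) in fresh medium with 10% FBS at 37 °C, 5% CO2 for 96 h. MTT (5 mg/mL) for 4 h, formazan dissolved overnight in 10% SDS/0.01 N HCl, A570. Threshold concentration giving antiproliferative effect recorded.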

Rattus norvegicus [1] = species on record: Rattus norvegicus; test: Neuroprotective activity against glutamate-induced neurotoxicity in rat cortical neurons; assay type: functional
Summary of the method: (§2)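 Cortical neurons from E18 Wistar rat fetuses, plated at 5 × 10^5 cells/mL on poly-L-lysine in B-27/Neurobasal medium and grown to 14 days. Insult was glutamate (500 µM) or serum deprivation (Neurobasal without B-27), alone or with 10 or 25 µM compound, for 48 h. MTT read-out as mean normalized OD ±SEM of 4–8 trials.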

C6 [2] = test: Inhibition of rat glioma C6 cell migration at 5 uM after 24 hrs; assay type: functional, cell-based
Summary of the method: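 Scratch-wound assay. 1 × 10^6 C6 cells were plated per 4-cm dish. Next day the monolayer was scratched with a pipette tip and rinsed twice with PBS. Fresh medium alone or with 5 µM compound for 24 h, then May-Grünwald–Giemsa staining. Cells migrated into the wound were counted on micrographs as mean per field ±SEM over 50 wound areas from four micrographs; Student's t test.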

C6 [3] = test: Antiproliferative activity against rat glioma C6 cells assessed as decreased cell division after 48 hrs; assay type: functional, cell-based; details: C6, 48 h
Summary of the method: (§3)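 BrdU ELISA. Cells seeded at 2 × 10^4 (A549) or 1 × 10^4 (C6) per well. Next day, fresh medium containing serial dilutions (5–50 µM) was added for 48 h. Cells were then labelled with 10 µM BrdU for 2 h, fixed/denatured 30 min, probed with peroxidase anti-BrdU and developed with TMB. Stopped with 1 M H2SO4, A450. Mean normalized OD ±SEM of 5–8 trials, linear regression.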

A549 [4] = test: Antiproliferative activity against human A549 cells assessed as decreased cell division after 48 hrs; assay type: functional, cell-based; details: A549, 48 h; summary of the method: as §3
Rattus norvegicus [5] = species on record: Rattus norvegicus; test: Neuroprotective activity against serum deprivation induced neurotoxicity in rat cortical neurons; assay type: functional; summary of the method: as §2
HT-29 = test: Antiproliferative activity against human HT29 cells at 5 uM after 96 hrs by MTT assay; assay type: functional, cell-based; details: HT-29, 96 h; summary of the method: as §1
SK-N-AS = test: Antiproliferative activity against human SK-N-AS cells at 25 uM after 96 hrs by MTT assay; assay type: functional, cell-based; summary of the method: as §1
A549 [6] = test: Antiproliferative activity against human A549 cells at 10 uM after 96 hrs by MTT assay; assay type: functional, cell-based; details: A549, 96 h; summary of the method: as §1
C6 [7] = test: Antiproliferative activity against rat glioma C6 cells at 25 uM after 96 hrs by MTT assay; assay type: functional, cell-based; details: C6, 96 h; summary of the method: as §1

Oc1ccc(-c2nnc(Nc3ccc(F)cc3)s2)c(O)c1
IC50 (TE-671): 26 µM
Activity (Rattus norvegicus [1]): Dose-dependent effect
Activity (C6 [2]): Active
IC50 (C6 [3]): 23.5 µM
IC50 (A549 [4]): 13.7 µM
Activity (Rattus norvegicus [5]): Dose-dependent effect
IC50 (HT-29): 33.1 µM
IC50 (SK-N-AS): 54.7 µM
IC50 (A549 [6]): 22.8 µM
IC50 (C6 [7]): 27.3 µM
